Assay results gathered from unrelated publications.
Target: Serine/threonine-protein kinase PAK 1 (PAK1, Homo sapiens, UniProt Q13153)

| Compound | effect on | mode | technique | concentration | measurement | value |
| --- | --- | --- | --- | --- | --- | --- |
| C#Cc1n[nH]c2c(-c3cn([C@@H](C)c4ccccc4)c(=O)[nH]c3=O)cc(F)cc12 | enzyme activity | inhibitor |  | 0.1 µM | inhibition | 5.7% |
| O=c1[nH]c2ccccc2n1C1CCN(Cc2ccc(-c3[nH]c4cc5ncnc5cc4nc3-c3ccccc3)cc2)CC1 | cell-free assay |  |  | 0.5 µM | remaining signal | 90.6% |
| Cn1cc(-c2cccc(N3CCc4c(sc5c4CC(C)(C)C5)C3=O)c2CO)cc(Nc2ccncn2)c1=O | enzyme activity | inhibitor |  | 1 µM | inhibition | 9% |
| COc1cc(Nc2ncc(F)c(Nc3ccc4c(n3)NC(=O)C(C)(C)O4)n2)cc(OC)c1OC | binding |  | competition with immobilised ligand | 10 µM | inhibition | 91% |
| N#CC1(c2ccccn2)CCN(Cc2cc(C(=O)O)c(=O)n3ccccc23)CC1 | cell-free assay |  | competition with immobilised ligand | 1 µM | remaining binding | 86% |
| COc1ncccc1-c1cnn2ccc(N3CCN(C(=O)OC(C)C)CC3)nc12 | binding |  | competition with immobilised ligand | 1 µM | remaining binding | 100% |
| C#Cc1n[nH]c2c(-c3cn(C(C)c4ccccn4)c(=O)[nH]c3=O)cc(F)cc12 (centres unmarked) | enzyme activity | inhibitor |  | 1 µM | inhibition | 3.4% |
| Nc1ncc(-c2nc(N3CCOCC3)nc(N3CCOCC3)n2)c(C(F)F)n1 | binding |  | competition with immobilised ligand | 10 µM | remaining binding | 63% |
| Cn1cc(-c2cc(F)cc(N3CCn4c(cc5c4CCCC5)C3=O)c2CO)cc(Nc2ccc(N3CCN(C4COC4)CC3)cn2)c1=O | enzyme activity | inhibitor |  | 0.1 µM | inhibition | 5% |
| Cc1nn(C)cc1-c1nc2c(N3CCN(Cc4ccc(Cl)cc4)CC3)c(Cl)cnc2[nH]1 | binding |  | competition with immobilised ligand | 1 µM | remaining binding | 100% |
| Cn1cncc1[C@@](O)(COc1ccc(C#N)cc1-c1ccc(OC(F)(F)F)cc1)c1ccc(C#N)cc1 | cell-free assay |  | competition with immobilised ligand | 1 µM | remaining binding | 100% |
